Test results taken from ChEMBL document CHEMBL2311514, “Further exploration of M₁ allosteric agonists: subtle structural changes abolish M₁ allosteric agonism and result in pan-mAChR orthosteric antagonism” (Bioorg Med Chem Lett, 2013).
Numbering of substitutions follows the chain as printed. Values belong to the molecule of their own block, whether it stands above or below them. Activity calls are given as the source filed them. The calls are words filed in the database; no cut-off is given here.

Columns and labels:
[1] = biological target: T1, Muscarinic acetylcholine receptor M1 (Rattus norvegicus) (UniProt P08482); experiment: Orthosteric antagonist activity at rat muscarinic M1 receptor expressed in CHO cells using [3HNMS] at 50 uM by dissociation kinetic studies; format: cell-based
T1 sequence (whole entry): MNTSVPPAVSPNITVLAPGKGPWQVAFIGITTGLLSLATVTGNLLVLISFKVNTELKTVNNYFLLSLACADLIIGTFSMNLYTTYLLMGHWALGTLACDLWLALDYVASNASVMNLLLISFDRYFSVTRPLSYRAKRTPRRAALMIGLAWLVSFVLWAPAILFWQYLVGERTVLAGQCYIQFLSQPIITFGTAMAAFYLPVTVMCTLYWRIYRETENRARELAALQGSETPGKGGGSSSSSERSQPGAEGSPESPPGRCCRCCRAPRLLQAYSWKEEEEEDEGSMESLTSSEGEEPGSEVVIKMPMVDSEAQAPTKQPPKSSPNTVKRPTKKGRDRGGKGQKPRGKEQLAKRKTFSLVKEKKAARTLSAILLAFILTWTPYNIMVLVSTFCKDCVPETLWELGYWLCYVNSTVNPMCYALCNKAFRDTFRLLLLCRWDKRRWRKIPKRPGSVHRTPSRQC

[2] = biological target: T2, Muscarinic acetylcholine receptor M1 (Rattus norvegicus, UniProt P08482); experiment: Displacement of [3H]NMS from rat muscarinic M1 receptor expressed in CHO cells after 3 hrs; format: cell-based
T2 sequence (P08482 whole entry): T1 sequence (whole entry)

[3] = biological target: T3, Muscarinic acetylcholine receptor M1 (Homo sapiens) (UniProt P11229); experiment: Antagonist activity at human muscarinic M1 receptor expressed in CHO cells assessed as inhibition of acetylcholine-induced calcium response; format: functional, cell-based
T3 sequence (whole entry): T1 sequence (whole entry) with V5A, S254T, S309P, K320R, G337A, V413I

[4] = biological target: T1, Muscarinic acetylcholine receptor M1 (Rattus norvegicus); experiment: (§1) Antagonist activity at rat muscarinic M1 receptor expressed in CHO cells assessed as inhibition of Ach-induced calcium response; format: functional, cell-based
[5] = biological target: T2, Muscarinic acetylcholine receptor M1; experiment: as §1; format: functional, cell-based
[6] = biological target: T4, Muscarinic acetylcholine receptor M5 (Homo sapiens) (UniProt P08912); experiment: (§2) Antagonist activity at human muscarinic M5 receptor expressed in CHO cells assessed as inhibition of Ach-induced calcium response; format: functional, cell-based
T4 sequence (whole entry): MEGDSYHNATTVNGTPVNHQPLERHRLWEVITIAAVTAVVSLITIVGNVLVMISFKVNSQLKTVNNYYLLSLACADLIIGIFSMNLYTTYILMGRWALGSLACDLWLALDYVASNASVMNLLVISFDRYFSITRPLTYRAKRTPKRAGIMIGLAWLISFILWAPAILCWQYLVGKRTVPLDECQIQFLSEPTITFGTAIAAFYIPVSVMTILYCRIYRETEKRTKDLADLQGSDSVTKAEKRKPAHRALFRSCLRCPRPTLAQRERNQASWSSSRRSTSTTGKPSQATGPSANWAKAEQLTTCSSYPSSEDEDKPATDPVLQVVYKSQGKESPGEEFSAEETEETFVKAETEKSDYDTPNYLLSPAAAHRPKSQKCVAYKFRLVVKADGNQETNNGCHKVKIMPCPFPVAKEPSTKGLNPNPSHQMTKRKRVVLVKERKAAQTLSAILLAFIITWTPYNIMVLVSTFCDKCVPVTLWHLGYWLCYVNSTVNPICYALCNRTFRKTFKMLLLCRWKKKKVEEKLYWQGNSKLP

[7] = biological target: T5, Muscarinic acetylcholine receptor M2 (Homo sapiens) (UniProt P08172); experiment: (§3) Antagonist activity at human muscarinic M2 receptor expressed in CHO cells assessed as inhibition of Ach-induced calcium response; format: functional, cell-based
T5 sequence (whole entry): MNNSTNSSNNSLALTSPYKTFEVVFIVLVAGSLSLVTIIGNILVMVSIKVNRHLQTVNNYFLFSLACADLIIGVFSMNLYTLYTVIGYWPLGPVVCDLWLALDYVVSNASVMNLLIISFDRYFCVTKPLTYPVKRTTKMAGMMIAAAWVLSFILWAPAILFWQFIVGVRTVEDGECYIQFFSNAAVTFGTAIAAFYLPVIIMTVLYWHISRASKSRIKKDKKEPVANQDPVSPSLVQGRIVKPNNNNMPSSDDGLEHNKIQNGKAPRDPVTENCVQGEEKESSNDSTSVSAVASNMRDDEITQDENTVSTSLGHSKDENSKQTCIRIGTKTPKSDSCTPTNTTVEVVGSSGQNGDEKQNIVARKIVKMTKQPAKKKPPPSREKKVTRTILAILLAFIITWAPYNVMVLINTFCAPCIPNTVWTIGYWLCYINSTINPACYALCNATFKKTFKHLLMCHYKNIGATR

[8] = biological target: T6, Muscarinic acetylcholine receptor M5 (Rattus norvegicus, UniProt P08911); experiment: (§4) Antagonist activity at rat muscarinic M5 receptor expressed in CHO cells assessed as inhibition of Ach-induced calcium response; format: functional, cell-based
T6 sequence (P08911 whole entry): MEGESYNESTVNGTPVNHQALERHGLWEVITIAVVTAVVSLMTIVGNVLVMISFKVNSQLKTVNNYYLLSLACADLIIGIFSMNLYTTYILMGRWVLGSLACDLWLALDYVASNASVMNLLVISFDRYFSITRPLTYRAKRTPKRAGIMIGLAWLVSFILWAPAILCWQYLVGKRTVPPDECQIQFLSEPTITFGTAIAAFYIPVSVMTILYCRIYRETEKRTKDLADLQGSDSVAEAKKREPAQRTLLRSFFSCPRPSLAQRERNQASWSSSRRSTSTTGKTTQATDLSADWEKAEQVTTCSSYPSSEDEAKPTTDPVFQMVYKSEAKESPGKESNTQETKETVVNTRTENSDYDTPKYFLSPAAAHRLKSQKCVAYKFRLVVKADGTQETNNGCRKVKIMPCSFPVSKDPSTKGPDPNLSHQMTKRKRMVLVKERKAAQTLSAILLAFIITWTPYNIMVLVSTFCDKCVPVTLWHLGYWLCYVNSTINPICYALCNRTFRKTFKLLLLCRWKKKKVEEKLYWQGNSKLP

[9] = biological target: T7, Muscarinic acetylcholine receptor M4 (Rattus norvegicus, UniProt P08485); experiment: (§5) Antagonist activity at rat muscarinic M4 receptor expressed in CHO cells assessed as inhibition of Ach-induced calcium response; format: functional, cell-based
T7 sequence (P08485 whole entry): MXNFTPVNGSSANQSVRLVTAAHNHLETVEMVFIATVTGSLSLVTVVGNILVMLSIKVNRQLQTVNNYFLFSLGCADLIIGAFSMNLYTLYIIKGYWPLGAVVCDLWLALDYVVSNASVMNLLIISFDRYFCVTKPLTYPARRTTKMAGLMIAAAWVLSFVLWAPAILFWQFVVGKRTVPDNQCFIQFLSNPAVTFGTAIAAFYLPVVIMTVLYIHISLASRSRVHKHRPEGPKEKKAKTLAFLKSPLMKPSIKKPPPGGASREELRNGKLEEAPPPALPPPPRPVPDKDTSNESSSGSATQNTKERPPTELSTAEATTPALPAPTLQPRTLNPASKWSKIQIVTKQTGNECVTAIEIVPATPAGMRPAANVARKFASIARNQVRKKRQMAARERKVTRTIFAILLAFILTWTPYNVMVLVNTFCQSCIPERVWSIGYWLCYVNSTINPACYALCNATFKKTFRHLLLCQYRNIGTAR

[10] = biological target: T8, Muscarinic acetylcholine receptor M3 (Rattus norvegicus, UniProt P08483); experiment: (§6) Antagonist activity at rat muscarinic M3 receptor expressed in CHO cells assessed as inhibition of Ach-induced calcium response; format: functional, cell-based
T8 sequence (P08483 whole entry): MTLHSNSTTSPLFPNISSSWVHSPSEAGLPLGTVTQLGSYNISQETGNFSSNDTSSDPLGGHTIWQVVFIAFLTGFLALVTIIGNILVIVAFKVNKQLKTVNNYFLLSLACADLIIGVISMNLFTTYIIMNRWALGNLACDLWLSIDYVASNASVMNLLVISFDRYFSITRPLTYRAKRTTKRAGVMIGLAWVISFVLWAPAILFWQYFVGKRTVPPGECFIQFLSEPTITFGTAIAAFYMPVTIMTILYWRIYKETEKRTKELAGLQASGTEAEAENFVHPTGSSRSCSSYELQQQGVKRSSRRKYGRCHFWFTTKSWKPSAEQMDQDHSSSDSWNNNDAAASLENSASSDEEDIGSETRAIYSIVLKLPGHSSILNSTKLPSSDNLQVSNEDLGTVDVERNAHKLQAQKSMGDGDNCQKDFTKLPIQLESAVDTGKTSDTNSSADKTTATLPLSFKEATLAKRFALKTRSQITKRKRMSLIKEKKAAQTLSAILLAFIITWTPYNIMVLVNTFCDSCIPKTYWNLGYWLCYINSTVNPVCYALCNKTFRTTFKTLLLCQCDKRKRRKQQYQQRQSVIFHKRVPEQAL

[11] = biological target: T9, Muscarinic acetylcholine receptor M2 (Rattus norvegicus, UniProt P10980); experiment: (§7) Antagonist activity at rat muscarinic M2 receptor expressed in CHO cells assessed as inhibition of Ach-induced calcium response; format: functional, cell-based
T9 sequence (P10980 whole entry): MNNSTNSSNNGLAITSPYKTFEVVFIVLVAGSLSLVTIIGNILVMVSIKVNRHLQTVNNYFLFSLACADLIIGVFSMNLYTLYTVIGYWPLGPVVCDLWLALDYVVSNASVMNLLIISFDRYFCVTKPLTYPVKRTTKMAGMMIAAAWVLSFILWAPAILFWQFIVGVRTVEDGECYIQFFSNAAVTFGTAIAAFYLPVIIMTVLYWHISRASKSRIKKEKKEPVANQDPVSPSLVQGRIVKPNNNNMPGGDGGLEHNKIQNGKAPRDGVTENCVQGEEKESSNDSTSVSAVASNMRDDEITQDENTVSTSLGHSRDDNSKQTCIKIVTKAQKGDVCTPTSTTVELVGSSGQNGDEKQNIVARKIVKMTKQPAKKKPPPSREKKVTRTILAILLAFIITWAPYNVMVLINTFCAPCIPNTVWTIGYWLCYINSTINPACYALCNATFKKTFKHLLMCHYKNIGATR

[12] = biological target: T1, Muscarinic acetylcholine receptor M1 (Rattus norvegicus); experiment: (§8) Partial agonist activity at rat muscarinic M1 receptor expressed in CHO cells calcium response; format: functional, cell-based
How it was run: (§9)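 Run in agonist mode as concentration-response curves on rat M1–M5 receptors. EC50 and pEC50 were taken from the curves. Efficacy was expressed as a percentage of the maximal acetylcholine response.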

[13] = biological target: T10, Muscarinic acetylcholine receptor M5 (Rattus norvegicus) (UniProt P08911); experiment: as §4; format: functional, cell-based
T10 sequence (whole entry): T6 sequence (P08911 whole entry)

[14] = biological target: T11, Muscarinic acetylcholine receptor M4 (Rattus norvegicus) (UniProt P08485); experiment: as §5; format: functional, cell-based
T11 sequence (whole entry): T7 sequence (P08485 whole entry)

[15] = biological target: Muscarinic acetylcholine receptor M3 (Rattus norvegicus) (UniProt P08483); experiment: as §6; format: functional, cell-based
Muscarinic acetylcholine receptor M3 (Rattus norvegicus), sequence (P08483 whole entry, looked up): as the sequence (P08483 whole entry) above

[16] = biological target: T12, Muscarinic acetylcholine receptor M2 (Rattus norvegicus) (UniProt P10980); experiment: as §7; format: functional, cell-based
T12 sequence (whole entry): T9 sequence (P10980 whole entry)

[17] = biological target: T1, Muscarinic acetylcholine receptor M1 (Rattus norvegicus); experiment: Partial agonist activity at rat muscarinic M1 receptor expressed in CHO cells calcium response relative to acetylcholine; format: functional, cell-based; how it was run: as §9
[18] = biological target: T2, Muscarinic acetylcholine receptor M1; experiment: as §8; format: functional, cell-based; how it was run: as §9
[19] = biological target: T13, Muscarinic acetylcholine receptor M5 (Homo sapiens, UniProt P08912); experiment: as §2; format: functional, cell-based
T13 sequence (P08912 whole entry): T4 sequence (whole entry)

[20] = biological target: T14, Muscarinic acetylcholine receptor M2 (Homo sapiens, UniProt P08172); experiment: as §3; format: functional, cell-based
T14 sequence (P08172 whole entry): T5 sequence (whole entry)

[21] = biological target: T13, Muscarinic acetylcholine receptor M5; experiment: Partial agonist activity at human muscarinic M5 receptor expressed in CHO cells calcium response; format: functional, cell-based
[22] = biological target: T14, Muscarinic acetylcholine receptor M2; experiment: Partial agonist activity at human muscarinic M2 receptor expressed in CHO cells calcium response; format: functional, cell-based
[23] = biological target: T8, Muscarinic acetylcholine receptor M3; experiment: Partial agonist activity at rat muscarinic M3 receptor expressed in CHO cells calcium response; format: functional, cell-based; how it was run: as §9
[24] = biological target: T9, Muscarinic acetylcholine receptor M2; experiment: Partial agonist activity at rat muscarinic M2 receptor expressed in CHO cells calcium response; format: functional, cell-based; how it was run: as §9

Structure (SMILES): Cc1ccccc1CN1CCC(N2CCC(n3c(=O)[nH]c4ccccc43)C(F)C2)CC1 (centres undefined)
Activity [1]: Active
Ki [2]: 1350 nM
inhibition [3]: Active
Imax [4]: 13.6%
IC50 ([5]; read-out: IC50): 4.9 µM
inhibition [6]: Active
inhibition [7]: Active
IC50 ([8]; cho, read-out: IC50): > 10 µM
IC50 ([8]; read-out: pIC50 (converted)): > 10 µM
IC50 [9]: 5.2 µM
IC50 ([10]; cho, read-out: IC50): > 10 µM
IC50 ([10]; read-out: pIC50 (converted)): > 10 µM
IC50 ([11]; cho, read-out: IC50): > 10000 nM
IC50 ([11]; read-out: pIC50 (converted)): > 10000 nM
Activity [12]: inactive

Structure (SMILES): CCOC(=O)N1CCC(N2CCC[C@@H](NC(=O)c3cc(Br)cc(Br)c3)C2)CC1
Imax [4]: 0.4%
IC50 ([5]; read-out: pIC50 (converted)): 3.39 µM

Structure (SMILES): CCOC(=O)N1CCC(N[C@H]2CCCN(C(=O)c3ccccc3)C2)CC1
Imax [4]: 3%
IC50 ([5]; read-out: IC50): 0.273 µM
IC50 ([5]; read-out: pIC50 (converted)): 0.479 µM
inhibition [13]: Active
inhibition [14]: Active
inhibition [15]: Active
inhibition [16]: Active

Structure (SMILES): CCOC(=O)N1CCC(N2CCC[C@@H](NC(=O)c3ccc(C(F)(F)F)nc3)C2)CC1
Imax [4]: 2.7%
IC50 ([5]; read-out: pIC50 (converted)): 3.16 µM
IC50 ([8]; read-out: IC50): > 10 µM
IC50 [9]: > 10 µM
IC50 ([10]; read-out: IC50): > 10 µM
IC50 ([11]; read-out: pIC50 (converted)): 1070 nM

Imax [17]: 37.4%
EC50 [18]: 2000 nM
Structure (SMILES): CCOC(=O)N1CCC(N2CCC[C@@H](NC(=O)c3cccc(Br)c3)C2)CC1

Structure (SMILES): Cc1ccccc1CN1CCC(N2CCC(n3c(=O)[nH]c4ccccc43)CC2)CC1
IC50 [19]: 4.9 µM
IC50 [20]: 3.5 µM
EC50 [21]: > 30 µM
EC50 [22]: > 30 µM
IC50 ([8]; read-out: IC50): 3.97 µM
IC50 ([10]; read-out: IC50): 5.48 µM
IC50 ([11]; read-out: IC50): 1290 nM
EC50 [23]: > 30 µM
EC50 [24]: > 30 µM
Imax [17]: 69.3%

Structure (SMILES): Cc1ccccc1CN1CCC(N2CC3CC(n4c(=O)[nH]c5ccccc54)CC3C2)CC1 (centres undefined)
Imax [4]: -1.07%
IC50 ([5]; read-out: IC50): 6.4 µM
IC50 ([8]; read-out: IC50): > 10 µM
IC50 [9]: > 10 µM
IC50 ([10]; read-out: IC50): > 10 µM
IC50 ([11]; read-out: IC50): > 10000 nM
Activity [12]: inactive
